According to ChEMBL document CHEMBL1159129, “Novel amidino substituted 2-phenylbenzothiazoles: synthesis, antitumor evaluation in vitro and acute toxicity testing in vivo” (Bioorg Med Chem, 2010):

Columns and labels:
NCI-H460 = experiment: Growth inhibition of human H460 cells after 72 hrs by MTT assay; type: functional, cell-based; conditions: NCI-H460, 72 h
How it was run: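 H460 lung carcinoma cells grown as monolayers in DMEM with 10% FBS, 2 mM glutamine, penicillin/streptomycin, 5% CO2, 37 °C. Seeded day 0 at 1-3 × 10^4 cells/mL. DMSO stocks (4 × 10^-2 M) were diluted in medium to five 10-fold concentrations, 10^-8 to 10^-4 M, for 72 h. MTT read-out, quadruplicate, three experiments. IC50 by linear regression of concentrations bracketing 50% growth.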

MOLT-4 = experiment: Growth inhibition of human MOLT4 cells after 72 hrs by MTT assay; type: functional, cell-based; conditions: MOLT-4, 72 h
How it was run: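 MOLT-4 leukemia cells grown in suspension in RPMI with 10% FBS, 2 mM glutamine, penicillin/streptomycin, 5% CO2, 37 °C. Inoculated at 1-3 × 10^4 cells/mL. Compounds from 4 × 10^-2 M DMSO stock were tested at 10^-8 to 10^-4 M (10-fold steps) for 72 h, then MTT. Quadruplicates in three experiments. IC50 interpolated by linear regression around 50% growth; '>' highest concentration when not reached.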

SW-620 = experiment: Growth inhibition of human SW620 cells after 72 hrs by MTT assay; type: functional, cell-based; conditions: SW-620, 72 h
How it was run: (§1)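 Modified NCI protocol. Cells were plated on day 0 at 1-3 × 10^4 cells/mL according to doubling time. Agents were dissolved in DMSO (stock 4 × 10^-2 M) and serially diluted 10-fold in medium (10^-8–10^-4 M), with 72 h exposure. Viability by MTT (mitochondrial dehydrogenase). Four wells, three independent runs. IC50 from linear regression of the two concentrations flanking 50% growth.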

HCT-116 = experiment: Growth inhibition of human HCT116 cells after 72 hrs by MTT assay; type: functional, cell-based; conditions: HCT-116, 72 h; how it was run: as §1
MCF7 = experiment: Growth inhibition of human MCF7 cells after 72 hrs by MTT assay; type: functional, cell-based; conditions: MCF7, 72 h; how it was run: as §1
[1] = Acute toxicity in po dosed BALB/c mouse; type: organism-based; conditions: in vivo
How it was run: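 Female nulliparous, non-pregnant BALB/c mice, 12 weeks old, housed singly; food withheld 3-4 h before and 1-2 h after dosing. Single gavage dose in physiological saline (sonicated 15 min at 69 °C just before use), 0.5 mL/25 g body mass. OECD 425 up-and-down procedure, one animal per 24 h, dose adjusted by prior outcome; LD50 by maximum likelihood (AOT425StatPgm), 95% confidence interval.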

SMILES	IC50 (NCI-H460) [nM]	IC50 (MOLT-4) [nM]	IC50 (SW-620) [nM]	IC50 (HCT-116) [nM]	IC50 (MCF7) [nM]	LD50 [1] [mg/kg]
O=[N+]([O-])c1ccc(-c2nc3ccc(C4=NCCN4)cc3s2)cc1	4000	17000	7000	8000	11000	–
Cl.Nc1ccc(-c2nc3ccc(C4=NCCN4)cc3s2)cc1	400	1000	700	1000	1700	696
N=C(N)c1ccc(-c2nc3ccc(C(=N)N)cc3s2)cc1	78000	> 100000	> 100000	64000	11000	–
c1cc(-c2nc3ccc(C4=NCCN4)cc3s2)ccc1C1=NCCN1	2000	3000	800	2000	1000	–
O=[N+]([O-])c1ccc2nc(-c3ccc(C4=NCCN4)cc3)sc2c1	3000	2000	2000	3000	3000	–
Cl.N=C(N)c1ccc(-c2nc3ccc(N)cc3s2)cc1	200	2000	4000	3000	200	250
Cl.N=C(N)c1ccc2nc(-c3ccc(N)cc3)sc2c1	4000	3000	7000	10000	9000	67.3
N=C(N)c1ccc2nc(-c3ccc([N+](=O)[O-])cc3)sc2c1	1000	2000	2000	2000	2000	–
N=C(N)c1ccc(-c2nc3ccc([N+](=O)[O-])cc3s2)cc1	1000	1000	2000	1000	1000	–
Cl.Nc1ccc2nc(-c3ccc(C4=NCCN4)cc3)sc2c1	300	1000	300	1000	1000	250
